Assay results: ChEMBL document CHEMBL4038321, “Design, Synthesis, and Pharmacokinetics of a Bone-Targeting Dual-Action Prodrug for the Treatment of Osteoporosis” (J Med Chem, 2017)

How the values were obtained:
cathepsin K [1] = target: T1, cathepsin K (Homo sapiens, UniProt P43235); assay: Substrate activity at recombinant human cathepsin K expressed in Escherichia coli assessed as compound cleavage at 100 uM after 2 hrs by HPLC analysis; type: ADME; settings: read-out: Drug degradation
T1 sequence (P43235 whole entry): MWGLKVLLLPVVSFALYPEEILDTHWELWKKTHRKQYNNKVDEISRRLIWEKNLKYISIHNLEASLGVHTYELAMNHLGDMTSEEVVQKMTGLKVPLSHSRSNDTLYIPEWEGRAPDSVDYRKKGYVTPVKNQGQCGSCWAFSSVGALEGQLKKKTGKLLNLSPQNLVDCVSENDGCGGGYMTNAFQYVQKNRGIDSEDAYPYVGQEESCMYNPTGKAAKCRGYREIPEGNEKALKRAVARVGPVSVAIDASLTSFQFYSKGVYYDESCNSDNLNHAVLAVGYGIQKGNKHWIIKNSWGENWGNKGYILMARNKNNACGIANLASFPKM
Method in brief: (§1)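 Human procathepsin K, recombinant from E. coli, was activated for 40 min at room temperature in 50 mM NaOAc-HOAc with 200 mM NaCl, pH 4.1. Final assay had 0.2 µM enzyme in 50 mM MES pH 5.5, 2 mM EDTA, 4 mM DTT and 0.15% chondroitin sulfate. Conjugates or the standard substrate Cbz-Leu-Arg-AMC were at 100 µM. Incubation was at 37 °C with HPLC at UV 240 nm; cleavage was taken from release of 4-aminobenzyl alcohol and its DTT adduct.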

cathepsin K [2] = target: T2, cathepsin K (Rattus norvegicus, UniProt O35186); assay: Substrate activity at recombinant rat cathepsin K expressed in Escherichia coli assessed as compound cleavage at 100 uM after 20 hrs by HPLC analysis; type: ADME; settings: read-out: Drug degradation
T2 sequence (O35186 whole entry): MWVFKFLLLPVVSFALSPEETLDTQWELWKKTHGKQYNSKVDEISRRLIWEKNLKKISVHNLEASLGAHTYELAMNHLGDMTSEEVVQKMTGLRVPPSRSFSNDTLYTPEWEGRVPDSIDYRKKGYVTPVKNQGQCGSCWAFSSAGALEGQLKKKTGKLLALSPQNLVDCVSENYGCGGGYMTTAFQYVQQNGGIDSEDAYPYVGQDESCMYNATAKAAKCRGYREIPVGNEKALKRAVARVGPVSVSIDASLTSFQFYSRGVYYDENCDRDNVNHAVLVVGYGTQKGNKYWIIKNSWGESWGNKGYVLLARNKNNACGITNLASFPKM
Method in brief: (§2)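 Rat cathepsin K was recombinant, expressed in E. coli, and used at 0.2 µM final in 50 mM MES pH 5.5 with 2 mM EDTA, 4 mM DTT and 0.15% chondroitin sulfate. Conjugates or the standard substrate Cbz-Leu-Arg-AMC were at 100 µM and incubated at 37 °C. Aliquots were run by HPLC at UV 240 nm. Cleavage was calculated from the appearance of 4-aminobenzyl alcohol plus its DTT-trapped adduct.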

[3] = Stability in rat serum assessed as parent compound remaining at 100 uM measured after 2 hrs by HPLC analysis (reference value: 93 to 97%); type: ADME, cell-free; settings: read-out: Stability
cathepsin K [4] = target: T2, cathepsin K; assay: Substrate activity at recombinant rat cathepsin K expressed in Escherichia coli assessed as compound cleavage at 100 uM after 2 hrs by HPLC analysis; type: ADME; settings: read-out: Drug degradation; method in brief: as §2
[5] = Stability in rat plasma assessed as parent compound remaining at 100 uM measured after 4 hrs by HPLC analysis (reference value: 49 to 86%); type: ADME, cell-free; settings: read-out: Stability
[6] = Stability in rat plasma assessed as parent compound remaining at 100 uM measured after 2 hrs by HPLC analysis (reference value: 49 to 86%); type: ADME, cell-free; settings: read-out: Stability
[7] = Stability in rat serum assessed as parent compound remaining at 100 uM measured after 4 hrs by HPLC analysis (reference value: 93 to 97%); type: ADME, cell-free; settings: read-out: Stability
[8] = Stability in rat plasma assessed as parent compound remaining at 100 uM measured after 1 hr by HPLC analysis (reference value: 49 to 86%); type: ADME, cell-free; settings: read-out: Stability
cathepsin K [9] = target: T1, cathepsin K; assay: Substrate activity at recombinant human cathepsin K expressed in Escherichia coli assessed as compound cleavage at 100 uM after 3 hrs by HPLC analysis; type: ADME; settings: read-out: Drug degradation; method in brief: as §1
cathepsin K [10] = target: T1, cathepsin K; assay: Substrate activity at recombinant human cathepsin K expressed in Escherichia coli assessed as compound cleavage at 100 uM after 1 hr by HPLC analysis; type: ADME; settings: read-out: Drug degradation; method in brief: as §1
cathepsin K [11] = target: T2, cathepsin K; assay: Substrate activity at recombinant rat cathepsin K expressed in Escherichia coli assessed as compound cleavage at 100 uM after 1 hr by HPLC analysis; type: ADME; settings: read-out: Drug degradation; method in brief: as §2
[12] = Stability in rat plasma assessed as parent compound remaining at 100 uM measured after 24 hrs by HPLC analysis (reference value: 49 to 86%); type: ADME, cell-free; settings: read-out: Stability
[13] = Stability in rat serum assessed as parent compound remaining at 100 uM measured after 24 hrs by HPLC analysis (reference value: 93 to 97%); type: ADME, cell-free; settings: read-out: Stability
[14] = Stability in rat serum assessed as parent compound remaining at 100 uM measured after 1 hr by HPLC analysis (reference value: 93 to 97%); type: ADME, cell-free; settings: read-out: Stability
[15] = Solubility of the compound in phosphate buffer at 2 mg/ml; type: physicochemical
Method in brief: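 Conjugate tested for dissolution at the dosing concentration of 2 mg/mL in PBS alone, then in PBS formulations containing surfactants (PEG400, Tween, Cremaphor). Solutions were judged by visual clarity (homogeneous versus cloudy).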

Bone [16] = assay: Half life in iv dosed Sprague-Dawley rat bone administered as single dose using radiolabeled compound; type: ADME, organism-based, Bone element; settings: in vivo
Method in brief: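 Female Sprague Dawley rats, about 13 weeks old on receipt, got a single tail-vein bolus of 5.0 mg/kg conjugate. The dose held 8.90 µCi [3H] and 1.77 µCi [14C] label, in 10% poloxamer 188 brought to pH 8.0 with NaHCO3 and diluted 1:1 with PBS. Groups of 3 were killed at 6 h and 1, 7, 14 and 28 days. Femurs were oxidized and counted, with skeleton taken as 8% of body weight, and label loss from bone gave half-times.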

Bone [17] = assay: Drug uptake in Sprague-Dawley rat bone at 1 mg/kg, iv after 6 hrs; type: ADME, organism-based, Bone element; settings: in vivo
Plasma = assay: Drug metabolism in Sprague-Dawley rat plasma assessed as tritium label liberation in presence of bone powder; type: ADME, cell-free
Method in brief: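 Tritiated conjugate was incubated in rat plasma at 37 °C. At fixed times up to 24 h the mixture was stirred with bovine bone powder to adsorb intact conjugate and any cleaved bisphosphonate. The supernatant was then scintillation counted as unbound, liberated tritium.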

Bone [18] = assay: Drug uptake in Sprague-Dawley rat bone at 0.2 uci, iv administered as single dose using 14C-labeled compound after 4 hrs; type: ADME, organism-based, Bone element; settings: in vivo

Row | Compound | metabolised at 2 h, 100 µM (cathepsin K [1]) | metabolised at 20 h, 100 µM (cathepsin K [2]) | remaining at 2 h, 100 µM [3] | metabolised at 2 h, 100 µM (cathepsin K [4]) | remaining at 4 h, 100 µM [5] | remaining at 2 h, 100 µM [6] | remaining at 4 h, 100 µM [7] | remaining at 1 h, 100 µM [8] | metabolised at 1 h, 100 µM (cathepsin K [10]) | metabolised at 1 h, 100 µM (cathepsin K [11]) | remaining at 24 h, 100 µM [12] | remaining at 24 h, 100 µM [13] | remaining at 1 h, 100 µM [14] | further results
1 | CCOC(=O)CCCCCCN1C(=O)CC[C@@H]1/C=C/[C@@H](OC(=O)Cc1ccc(COC(=O)N[C@@H](CC(C)C)C(=O)N[C@@H](CCCNC(=N)N)C(=O)Nc2ccc(COC(=O)NCCCC(O)(P(=O)(O)O)P(=O)(O)O)cc2)cc1)C(F)(F)c1ccccc1 | – | – | – | – | – | – | – | – | – | – | – | – | – | solubility [15]: Insoluble
2 | CCCCC[C@@H](/C=C/[C@H]1[C@H](O)CC(=O)[C@@H]1C/C=C\CCCC(=O)O)OC(=O)CSCCCC(P(=O)(O)O)P(=O)(O)O | – | – | – | – | – | – | – | – | – | – | – | – | – | t1/2 (Bone [16]): 96 to 120 h; Drug uptake (Bone [17]): 3.5%; Drug metabolism (Plasma): 15%
3 | CCCCC[C@H](O)/C=C/[C@H]1[C@H](O)CC(=O)[C@@H]1C/C=C\CCCC(=O)NCCCC(O)(P(=O)(O)O)P(=O)(O)O | – | – | – | – | – | – | – | – | – | – | – | – | – | Drug uptake (Bone [18]): 15 %ID

Continued, in another order:

Row | metabolised at 2 h, 100 µM (cathepsin K [1]) | metabolised at 20 h, 100 µM (cathepsin K [2]) | remaining at 2 h, 100 µM [3] | metabolised at 2 h, 100 µM (cathepsin K [4]) | remaining at 4 h, 100 µM [5] | remaining at 2 h, 100 µM [6] | remaining at 4 h, 100 µM [7] | remaining at 1 h, 100 µM [8] | metabolised at 1 h, 100 µM (cathepsin K [10]) | metabolised at 1 h, 100 µM (cathepsin K [11]) | remaining at 24 h, 100 µM [12] | remaining at 24 h, 100 µM [13] | remaining at 1 h, 100 µM [14] | Compound | further results
4 | 75% | 95% | 95% | 80% | 64% | 78% | 86% | 78% | 66% | 73% | 59% | 70% | 97% | CC(C)C[C@H](NC(=O)OCc1ccccc1)C(=O)N[C@@H](CCCNC(=N)N)C(=O)Nc1ccc(COC(=O)NCCCC(O)(P(=O)(O)O)P(=O)(O)O)cc1 | metabolised at 3 h, 100 µM (cathepsin K [9]): 79%
5 | 98% | 52% | 78% | 10% | 90% | 90% | 77% | 95% | 90% | 5% | 65% | 69% | 89% | N=C(N)NCCC[C@H](NC(=O)[C@@H]1CCCN1C(=O)OCc1ccccc1)C(=O)Nc1ccc(COC(=O)NCCCC(O)(P(=O)(O)O)P(=O)(O)O)cc1 | –
